This is a sample that favours compounds with a hit; in the whole collection about 1.4% have one here.
Neddylation inh = cullin neddylation inhibition. hit rate 0.58% among 360,000. inhibition, % at 25 µM. TR-FRET cullin neddylation, biochemical. AID 651699. P61081+Q13564; in the data active = inhibition above about 36%
Target sequence (P61081 whole entry, looked up): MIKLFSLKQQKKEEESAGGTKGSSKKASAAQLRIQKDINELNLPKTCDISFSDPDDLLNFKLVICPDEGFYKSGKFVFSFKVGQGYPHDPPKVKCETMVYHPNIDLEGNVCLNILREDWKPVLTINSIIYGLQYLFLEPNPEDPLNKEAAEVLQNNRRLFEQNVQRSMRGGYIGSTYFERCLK
Target sequence (Q13564 whole entry, looked up): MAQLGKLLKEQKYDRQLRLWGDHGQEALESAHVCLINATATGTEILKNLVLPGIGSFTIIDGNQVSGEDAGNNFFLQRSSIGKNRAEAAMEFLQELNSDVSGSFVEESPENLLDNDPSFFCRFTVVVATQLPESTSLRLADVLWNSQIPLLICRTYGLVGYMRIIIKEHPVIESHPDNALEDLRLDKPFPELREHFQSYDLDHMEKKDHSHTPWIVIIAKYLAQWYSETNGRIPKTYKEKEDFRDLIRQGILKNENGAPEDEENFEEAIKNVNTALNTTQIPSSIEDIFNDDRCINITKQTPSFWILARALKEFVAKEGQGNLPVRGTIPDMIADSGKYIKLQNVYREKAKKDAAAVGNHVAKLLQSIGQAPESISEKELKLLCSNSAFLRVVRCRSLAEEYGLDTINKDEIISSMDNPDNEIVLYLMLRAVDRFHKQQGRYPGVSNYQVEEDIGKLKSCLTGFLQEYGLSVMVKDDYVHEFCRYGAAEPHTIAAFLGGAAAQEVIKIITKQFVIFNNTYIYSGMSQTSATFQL
UBC9 SUMO inh = SUMOylation inhibition; AID 2006; HTRF SUMOylation assay, SAE1/SAE2 + UBC9, in vitro; P63279; inhibition, % at 35 µM; hit rate 0.36% among 290,000; in the data active = inhibition above about 50%, passing the limit was not always enough; inconclusive = no clear call, values can overlap the other calls
CTSL1 counter = cathepsin L1 inhibition, PFM18AAP counter-screen; recombinant F. hepatica cathepsin L1, Z-Leu-Arg-MCA fluorescence; inhibition, % at 5.96 µM; hit rate 0.49% among 300,000; AID 1906;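 active = inhibition above the mean of all tested compounds plus 3 SD, set per screening campaign, cut at about 17% in these data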;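 note: 0% = plate median of test compound wells and 100% = 1 µM Z-Phe-Ala-diazomethylketone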
UCH37 DUB inh = human UCH37 deubiquitinating enzyme inhibition. inhibition, % (test concentration not listed). Q9Y5K5. purified proteasome/UCH37, Ub-AMC cleavage fluorescence. hit rate 0.33% among 330,000;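 active = mean inhibition over replicate wells above about 20%, limit read from the data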;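 note: 0% = compound-free wells with enzyme and 100% = wells lacking proteasome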
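Material: human UCH37 enzyme supplied as purified proteasome complex / Amount: 0.15 nM proteasome as dispensed / Buffer or medium: pH 7.4 Tris-HCl (50 mM) with ovalbumin, ATP-MgCl2, DTT / Times: preincubation 30 min, reaction 25 min, room temperature / Technique: AMC fluorescence from Ub-AMC cleavage, excitation 355 nm, emission 460 nm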
* marks the source's active call; other numbers are inactive results; i = inactive; ? = inconclusive; . = no result shown.

SMILES | Neddylation inh | UBC9 SUMO inh | CTSL1 counter | UCH37 DUB inh
COc1cc(C=NN2CCN(Cc3ccc(Cl)cc3)CC2)ccc1OC(C)=O | . | . | . | 2
CN(C)c1cccc(C(=O)OCC(=O)Nc2ccccc2Cl)c1 | . | 2 | 1 | -17
Cn1c(C(=O)N2COCC2(C)C)cc2c(=O)n3ccccc3nc21 | . | 53* | 2 | i
O=C(CN1CCCCCC1)NN=Cc1cccs1 | . | . | . | 1
O=C(NN=Cc1ccco1)Nc1cccc(Cl)c1 | . | . | . | 7
Cc1ccc(C(=O)/C=C/c2ccc(-c3ccc(C)cc3)o2)cc1 | 2 | 38 | 28* | 1
COc1ccc(/C(O)=C2/C(=O)C(=O)N(CCCN(C)C)C2c2ccccc2)cc1Cl (stereo not given) | . | 19 | . | .
O=C(c1ccco1)N1N=C(c2cccs2)CC1c1ccccc1O (stereo not given) | 54* | 31 | 4 | -61
Cc1ccc(S(=O)(=O)NCC(=O)NN=Cc2ccc(Cl)cc2)cc1 | . | . | . | 3
O=C(Nc1cccc2c1C(=O)NC2=O)c1ccc(N2C(=O)CCC2=O)cc1 | -50 | 9 | 42* | -73
N#C/C(=C(/O)c1ccco1)c1nc2ccccc2s1 | 8 | 4 | -1 | 20*
Cn1cnc([N+](=O)[O-])c1NC(C)(C)C | -11 | 3 | 2 | 9
O=C(Nc1nc(-c2ccco2)c(-c2ccco2)s1)C1CCC1 | 26 | 61* | 0 | -5
COc1ccc(C=NNC(=O)c2cccnc2)cc1CN1CCc2ccccc2C1 | . | . | . | 5
O=C1/C(=C\c2ccc(O)cc2)SC(=S)N1Cc1ccccc1 | -18 | 7 | -1 | .
O=c1c(=Cc2ccc(O)cc2)sc2n1C(c1ccccc1)C(c1ccccc1)=NN=2 (stereo not given) | . | . | . | -4
COc1ccc(-c2cc3c(=O)n(CC(=O)NCCCN4CCC(Cc5ccccc5)CC4)ncn3n2)cc1 | . | 17 | 20* | .
CC1=NN(C(=O)CSCc2ccccc2)C(O)(c2ccc(F)cc2)C1 (stereo not given) | -10 | -3 | -2 | 22*
Cc1cc(C)n2nc(CC(=O)NNC(=O)c3ccc(N(C)C)cc3)nc2n1 | 1 | 8 | 36* | 5
CC1(C)Cc2c(C#N)c(NCCO)nc(-c3ccco3)c2CO1 | 39* | 11 | -2 | -426
Cc1cc(C)nc(/N=C2\NC(=O)CC(C(=O)O)N2c2ccc(Oc3ccccc3)cc2)n1 (stereo not given) | -10 | -2 | 37* | 2
CCC(NC(=O)Cc1c(C)c2c(cc(C)c3c(C)c(C)oc32)oc1=O)C(=O)O (stereo not given) | . | 54* | . | -221
O=C(Nc1ccc2oc(-c3ccncc3)nc2c1)c1ccc([N+](=O)[O-])o1 | 14 | 29 | 23* | 2
O=S(=O)(Nc1nc2ccccc2nc1N1CCc2ccccc2C1)c1ccc(Cl)cc1 | 38 | 11 | 1 | .
NCCCNC(=O)c1ccc(C=NO)nc1 | . | . | . | 3
SMILES | Neddylation inh | UBC9 SUMO inh | CTSL1 counter | UCH37 DUB inh
O=C(NC=NOCc1cccc(C(F)(F)F)c1)N1OC[C@@H]2COc3ccc4ccccc4c3[C@@H]21 | . | . | . | 6
COc1ccc2oc(=O)c(C(=O)NCc3ccco3)cc2c1 | . | 52* | 0 | -58
C(=NN(c1ccccc1)c1ccccc1)c1ccccn1 | . | . | . | 2
Cc1cc(C)nc(N=C(NC(=O)C(C)(C)C)Nc2ccc(F)cc2)n1 | . | . | . | 3
Cc1ccc(C=NN=C2SCC(=O)N2CC2CC2)cc1 | . | . | . | 3
CCOC(=O)N1CCC(Nc2c(OCC)c(=O)c2=O)CC1 | -6 | 4 | 36* | 5
CC(=O)Nc1ccc2c(O)cc(S(=O)(=O)O)cc2c1 | -6 | . | . | 0
COc1cc(/C=C2/C(C)=C(C#N)c3nc(N)c(C#N)c(C)c32)ccc1OCC(=O)O | . | 23 | 5 | .
O=C(NN=Cc1cccnc1)c1ccccc1OCc1ccc(Cl)cc1 | . | . | . | 3
N#CC(=C(O)c1ccco1)c1nc2ccccc2s1 | . | . | . | 18
Cc1ccsc1C=Nc1ccc(O)cc1 | -24 | . | 102* | 17
O=C(O)c1ccccc1NS(=O)(=O)c1ccc(NN=Cc2ccc(O)c(O)c2)c([N+](=O)[O-])c1 | . | . | . | 18
CCOC(=O)/C(C#N)=C1/C=CN(C)C(C)=N1 | -1 | 4 | 9 | 21*
CN1CCN(C(=O)C2=C[C@@H](c3ccc(Br)cc3)C[C@@H](OCc3ccc(CO)cc3)O2)CC1 | -16 | 5 | 17* | -1
COc1cc(OC)cc(C(=O)N[C@H](C(=O)NCc2ccco2)C(C)C)c1 | 8 | 6 | 8 | 4
C=CCNC(=S)Nc1ccc2nsnc2c1 | -8 | 99* | -3 | 3
O=C(NC1CCCN(Cc2ccc(Cl)cc2)C1)c1c(F)cccc1F (stereo not given) | -1 | -9 | 28* | 5
CCOC(=O)c1cc(C(C)=NOC(=O)c2ccc(Cl)cc2)on1 | . | . | . | 4
CCOc1ccccc1C=NNc1ccccc1[N+](=O)[O-] | . | . | . | 3
C=CCC1NS(=O)(=O)OCC1NC(=O)OCC(Cl)(Cl)Cl (stereo not given) | -19 | 0 | 20* | 0
O=C(NN=Cc1cccc(Oc2ccccc2)c1)c1cccc(Br)c1 | . | . | . | 5
NC(=O)c1oc2ccccc2c1NC(=O)c1ccc([N+](=O)[O-])o1 | -33 | 11 | 26* | 7
COc1cc(/C=C2\SC(=O)N(Cc3ccc(Cl)cc3)C2=O)cc([N+](=O)[O-])c1O | -28 | 26 | . | 22*
COCCNC(=S)NN=C(C)c1cccc(C(F)(F)F)c1 | . | . | . | 5
COC(=O)C(C)N(C#N)c1nc(C)cc(C)n1 (stereo not given) | -2 | -4 | -4 | 0
SMILES | Neddylation inh | UBC9 SUMO inh | CTSL1 counter | UCH37 DUB inh
CC(=O)N(CCC(c1ccco1)C(C)C)Cc1ccc(OC(C)C)cc1 (stereo not given) | 0 | 3 | 17* | 2
COc1ccccc1-c1nnc(SC(C(=O)c2c[nH]c3ccccc23)c2ccccc2)n1C (stereo not given) | -2 | -14 | 1 | 3
O=C(O)C1CC(c2ccccc2)=NO1 (stereo not given) | 6 | -3 | 4 | 5
Oc1c(Br)cc(Br)cc1C=Nc1nc2c(s1)CCCC2 | . | . | . | 2
CC1=CC(=O)[C@H]2C(C)(C)CCC[C@]2(C)[C@@]1(O)CO | 8 | 1 | 49* | -2
COc1ccc(C=c2sc(=CC(=O)c3ccc(C)cc3)[nH]c2=O)cc1OC | . | . | . | 1
COc1ccc(O[C@H]2C=C[C@@H](c3ccccc3)O[C@@H]2COC(=O)CCC(C)=NO[C@H](C)c2cn([C@@H]3COC[C@H]3O)nn2)cc1 | . | . | . | 1
CCn1cc(/C=C/c2cc[n+](C)cc2)c2ccccc21 | -181 | 15 | 5 | 20*
COc1cc(C2CC(c3cccs3)=NN2C(=O)CCl)ccc1OC(F)F (stereo not given) | . | 7 | 59* | .
O=C(N/N=C/c1ccc(O)cc1O)C(=O)N/N=C/c1ccc(O)cc1O | 9 | 95* | 8 | .
O=C1/C(=C\c2cc(Br)cc(Br)c2O)SC(=S)N1Cc1ccccc1 | -1 | 59* | -4 | 9
